# Results taken from ChEMBL document CHEMBL1124917 (1990).
# Legend:
# Format in all cases: functional, Mus musculus
# P388 [1] = experiment: Average weight change of mice was determined on day 6 after intraperitoneal injection on day 1 at a dose of 400 mg/kg following intraperitoneal implant of P388 leukemia cells in CDF1 mice
# How it was run: (§1)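 Female CDF₁ mice (16–20 g), six per dose, implanted ip with 10⁶ P388 cells kept as ascites in DBA/2 mice. Single ip dose of freshly prepared aqueous solution 1 day post-implant. Body weight change averaged per dose group, read on day 6, in grams.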
# P388 [2] = experiment: Average weight change of mice was determined on day 6 after intraperitoneal injection on day 1 at a dose of 50 mg/kg following intraperitoneal implant of P388 leukemia cells in CDF1 mice; how it was run: as §1
# P388 [3] = experiment: Antitumor activity was determined after intraperitoneal injection on day 1 at a dose of 200 mg/kg following intraperitoneal implant of P388 leukemia cells in CDF1 mice
# How it was run: (§2)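 P388 leukemia carried as ascites in DBA/2 mice; 10⁶ cells implanted ip into female CDF₁ mice (16–20 g), six per dose, 10 as untreated leukemia controls. Single ip dose of freshly prepared aqueous solution 1 day after implant. Daily observation for 30 days; activity taken as median survival time, treated vs untreated groups (% T/C).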
# P388 [4] = experiment: Average weight change of mice was determined on day 6 after intraperitoneal injection on day 1 at a dose of 200 mg/kg following intraperitoneal implant of P388 leukemia cells in CDF1 mice; how it was run: as §1
# P388 [5] = experiment: Antitumor activity was determined after intraperitoneal injection on day 1 at a dose of 50 mg/kg following intraperitoneal implant of P388 leukemia cells in CDF1 mice; how it was run: as §2
# P388 [6] = experiment: Antitumor activity was determined after intraperitoneal injection on day 1 at a dose of 400 mg/kg following intraperitoneal implant of P388 leukemia cells in CDF1 mice; how it was run: as §2
# P388 [7] = experiment: Average weight change of mice was determined on day 6 after intraperitoneal injection on day 1 at a dose of 100 mg/kg following intraperitoneal implant of P388 leukemia cells in CDF1 mice; how it was run: as §1
# P388 [8] = experiment: Antitumor activity was determined after intraperitoneal injection on day 1 at a dose of 100 mg/kg following intraperitoneal implant of P388 leukemia cells in CDF1 mice; how it was run: as §2
# P388 [9] = experiment: Antitumor activity was determined after intraperitoneal injection on day 1 at a dose of 128 mg/kg following intraperitoneal implant of P388 leukemia cells in CDF1 mice; how it was run: as §2
# [10] = Average weight change of mice was determined on day 6 after intraperitoneal injection on day 1 at a dose of 256 mg/kg following intraperitoneal implant of P388 leukemia cells in CDF1 mice; how it was run: as §1
# P388 [11] = experiment: Antitumor activity was determined after intraperitoneal injection on day 1 at a dose of 64 mg/kg following intraperitoneal implant of P388 leukemia cells in CDF1 mice; how it was run: as §2
# P388 [12] = experiment: Antitumor activity was determined after intraperitoneal injection on day 1 at a dose of 256 mg/kg following intraperitoneal implant of P388 leukemia cells in CDF1 mice; how it was run: as §2
# P388 [13] = experiment: Average weight change of mice was determined on day 6 after intraperitoneal injection on day 1 at a dose of 64 mg/kg following intraperitoneal implant of P388 leukemia cells in CDF1 mice; how it was run: as §1
# P388 [14] = experiment: Average weight change of mice was determined on day 6 after intraperitoneal injection on day 1 at a dose of 128 mg/kg following intraperitoneal implant of P388 leukemia cells in CDF1 mice; how it was run: as §1
# P388 [15] = experiment: Average weight change of mice was determined on day 6 after intraperitoneal injection on day 1 at a dose of 32 mg/kg following intraperitoneal implant of P388 leukemia cells in CDF1 mice; how it was run: as §1
# P388 [16] = experiment: Antitumor activity which was determined after intraperitoneal injection on day 1 at a dose of 32 mg/kg following intraperitoneal implant of P388 leukemia cells in CDF1 mice; how it was run: as §2
SMILES,T/C (P388 [3]),AWC (P388 [4]),AWC (P388 [7]),T/C (P388 [8]),T/C (P388 [9]),AWC [10],T/C (P388 [11]),T/C (P388 [12]),AWC (P388 [13]),AWC (P388 [14]),also measured
CCOC(=O)NP(=O)(N1CC1(C)C)N1CC1(C)C (stereo not given) [METUREDEPA],231%,-0.2 g,-0.4 g,181%,,,,,,,AWC (P388 [1]): -1.3 g; AWC (P388 [2]): -0.7 g; T/C (P388 [5]): 163%; T/C (P388 [6]): 244%
CC1(C)CN1P(=O)(Nc1ccccc1)N1CC1(C)C (stereo not given) [PHOSPHINIC ANILIDE DERIVATE],,,,,138%,-0.8 g,144%,169%,-1.3 g,-0.7 g,
CC(=O)OC[C@H]1O[C@@H](n2cc(C)c(=O)[nH]c2=O)C[C@@H]1OC(=O)NP(=O)(N1CC1(C)C)N1CC1(C)C (stereo not given in full),,,,,,-0.5 g,,125%,,,
CCOP(=O)(N1CC1(C)C)N1CC1(C)C (stereo not given),433%,-5.2 g,-2.6 g,289%,,,,,,,
Cc1cn(C2CC(O)C(CNP(=O)(N3CC3(C)C)N3CC3(C)C)O2)c(=O)[nH]c1=O (stereo not given),,,,,150%,-0.7 g,150%,156%,-0.4 g,-0.8 g,AWC (P388 [15]): -0.7 g; T/C (P388 [16]): 131%
CC(=O)O[C@H]1C[C@H](n2cc(C)c(=O)[nH]c2=O)O[C@@H]1COC(=O)NP(=O)(N1CC1(C)C)N1CC1(C)C (stereo not given in full),,,,,,-1.3 g,,113%,,,
